Data as given in ChEMBL document CHEMBL1134510, “Adenosine analogues as selective inhibitors of glyceraldehyde-3-phosphate dehydrogenase of Trypanosomatidae via structure-based drug design” (J Med Chem, 2001).
Each block holds one molecule with its values, some of them ahead of it.

Assays:
[1] = In vitro inhibition of rabbit muscle GAPDH.; design: species or system Oryctolagus cuniculus
Outline: (§1)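 Spectrophotometric assay at 23 °C in 0.10 M triethanolamine/HCl, pH 7.5. Enzyme starts the reaction and inhibitors are in 5% DMSO-d₆. Initial rates over 0–2 min are compared with control. IC50 comes from ≥5 concentrations, or is extrapolated from ≥3 concentrations when above 50 µM.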

[2] = In vitro inhibition of Trypanosoma cruzi GAPDH.; outline: as §1
[3] = molecular target: Glyceraldehyde-3-phosphate dehydrogenase, glycosomal (Leishmania mexicana, UniProt Q27890); test: Inhibitory activity against Leishmania mexicana GAPDH
Outline: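 Spectrophotometric GAPDH assay at 23 °C in 0.10 M triethanolamine/HCl pH 7.5, read as NADH formation at 340 nm. Final: 5.0 mM MgSO4, 1.0 mM EDTA, 12.8 mM KH2PO4, 1.0 mM DTT, 1.0 mM NaN3, 0.45 mM NAD+, 1.87 mM fresh glyceraldehyde-3-phosphate, 5% DMSO-d6. Started with enzyme. Initial rates 0–2 min as % of control. IC50 from ≥5 concentrations (≤50 µM) or extrapolated from ≥3.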

[4] = In vitro inhibition of Trypanosoma brucei GAPDH.; outline: as §1
[5] = test system: Trypanosoma brucei; test: Effective concentration required to block the growth of bloodstream Trypanosoma brucei; type: functional; conditions: read-out: ED50 (the source's name)
Outline: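 Bloodstream-form strain 427 trypomastigotes are grown in HMI-9 with 10% FBS at 37 °C, 5% CO₂. Triplicate wells are seeded at 5 × 10³ parasites per well with serially diluted drug. Growth is read with Alamar Blue at 48 h. Assays were run twice.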

[6] = test system: Trypanosoma cruzi; test: Effective concentration required to inhibit the growth of mammalian stage of Trypanosoma cruzi grown in murine 3T3 fibroblasts; type: functional; conditions: read-out: ED50 (the source's name)
Outline: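 Tulahuen strain stably carrying E. coli lacZ. Mammalian stages are cocultured with mouse 3T3 fibroblasts in RPMI 1640 with 10% FBS at 37 °C, 5% CO₂. Intracellular growth is followed by a colorimetric β-galactosidase read-out. Assays were run twice.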

[7] = test system: NIH3T3; test: Effective concentration required to inhibit the growth of murine 3T3 fibroblasts; type: functional; conditions: Mus musculus, read-out: ED50 (the source's name)
[8] = Inhibitory activity against Leishmania mexicana GAPDH; Inactive at 50 uM

Chain of Glyceraldehyde-3-phosphate dehydrogenase, glycosomal (Q27890 whole entry, looked up): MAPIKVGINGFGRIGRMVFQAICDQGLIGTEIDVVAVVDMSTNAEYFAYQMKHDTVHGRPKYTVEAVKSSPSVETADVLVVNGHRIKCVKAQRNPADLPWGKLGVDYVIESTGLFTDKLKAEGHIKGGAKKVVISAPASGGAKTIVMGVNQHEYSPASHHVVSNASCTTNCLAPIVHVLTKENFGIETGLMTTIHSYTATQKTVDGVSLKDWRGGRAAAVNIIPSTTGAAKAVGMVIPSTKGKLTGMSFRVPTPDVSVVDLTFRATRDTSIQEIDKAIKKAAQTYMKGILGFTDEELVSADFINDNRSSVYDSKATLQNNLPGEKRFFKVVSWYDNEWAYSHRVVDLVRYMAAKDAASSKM

SMILES: O=C(N[C@@H]1[C@H](O)[C@@H](CO)O[C@H]1n1cnc2c(NCc3cc(O)cc4ccccc34)ncnc21)c1cc(Cl)cc(Cl)c1
IC50 [1]: > 50 µM
IC50 [2]: 40 µM
IC50 [3]: 25 µM
IC50 [4]: 55 µM
EC50 [5]: 12 µM
EC50 [6]: 41 µM
EC50 [7]: 43 µM

SMILES: O=C(N[C@@H]1[C@H](O)[C@@H](CO)O[C@H]1n1cnc2c(NCc3cccc4ccccc34)ncnc21)c1cccc(Cl)c1
IC50 [3]: 6 µM

SMILES: COc1ccc(C(=O)N[C@@H]2[C@H](O)[C@@H](CO)O[C@H]2n2cnc3c(NCc4cccc5ccccc45)ncnc32)cc1O
IC50 [3]: 37 µM

SMILES: O=C(N[C@@H]1[C@H](O)[C@@H](CO)O[C@H]1n1cnc2c(NCc3cccc4ccccc34)ncnc21)c1cc(Cl)cc(Cl)c1
IC50 [1]: > 50 µM
IC50 [2]: 75 µM
IC50 [3]: 12 µM
IC50 [4]: 100 µM
EC50 [5]: 5 µM
EC50 [6]: 7 µM
EC50 [7]: 35 µM

SMILES: COc1cc(C(=O)N[C@@H]2[C@H](O)[C@@H](CO)O[C@H]2n2cnc3c(NCc4cccc5ccccc45)ncnc32)ccc1O
IC50 [3]: 10 µM

SMILES: COc1cc(OC)cc(C(=O)N[C@@H]2[C@H](O)[C@@H](CO)O[C@H]2n2cnc3c(NCc4cc(OC)cc5ccccc45)ncnc32)c1
IC50 [1]: > 50 µM
IC50 [2]: 7 µM
IC50 [3]: 2 µM
IC50 [4]: 5 µM
EC50 [5]: 35 µM
EC50 [6]: 35 µM
EC50 [7]: > 50 µM

SMILES: COc1ccc(C(=O)N[C@@H]2[C@H](O)[C@@H](CO)O[C@H]2n2cnc3c(NCc4cccc5ccccc45)ncnc32)cc1OC
IC50 [1]: > 50 µM
IC50 [2]: 7 µM
IC50 [3]: 4 µM
IC50 [4]: 47 µM
EC50 [5]: 36 µM
EC50 [6]: 22 µM
EC50 [7]: > 55 µM

SMILES: O=C(N[C@@H]1[C@H](O)[C@@H](CO)O[C@H]1n1cnc2c(NCc3cccc4ccccc34)ncnc21)c1cc(O)cc(O)c1
IC50 [1]: > 50 µM
IC50 [2]: 14 µM
IC50 [3]: 5 µM
IC50 [4]: 26 µM
EC50 [5]: 50 µM
EC50 [6]: > 50 µM
EC50 [7]: > 50 µM

SMILES: COc1cc(OC)cc(C(=O)N[C@@H]2[C@H](O)[C@@H](CO)O[C@H]2n2cnc3c(NCc4cc(O)cc5ccccc45)ncnc32)c1
IC50 [1]: > 50 µM
IC50 [2]: 10 µM
IC50 [3]: 2 µM
IC50 [4]: 8 µM
EC50 [5]: 38 µM
EC50 [6]: > 50 µM
EC50 [7]: > 50 µM

SMILES: O=C(N[C@@H]1[C@H](O)[C@@H](CO)O[C@H]1n1cnc2c(NCc3cc(O)cc4ccccc34)ncnc21)c1cccc(Cl)c1
IC50 [1]: > 50 µM
IC50 [2]: 12 µM
IC50 [3]: 4 µM
IC50 [4]: 25 µM
EC50 [5]: 16 µM
EC50 [6]: 30 µM
EC50 [7]: > 50 µM

SMILES: COc1cc(OC)cc(C(=O)N[C@@H]2[C@H](O)[C@@H](CO)O[C@H]2n2cnc3c(NCc4cccc5ccccc45)ncnc32)c1
IC50 [1]: > 50 µM
IC50 [2]: 7 µM
IC50 [3]: 2 µM
IC50 [4]: 7 µM
EC50 [5]: 17 µM
EC50 [6]: 8 µM
EC50 [7]: 40 µM

SMILES: O=C(N[C@@H]1[C@H](O)[C@@H](CO)O[C@H]1n1cnc2c(NCc3cccc4ccccc34)ncnc21)c1ccc(O)c(O)c1
IC50 [3]: 18 µM

SMILES: COc1ccc(C(=O)N[C@@H]2[C@H](O)[C@@H](CO)O[C@H]2n2cnc3c(NCc4cccc5ccccc45)ncnc32)cc1
IC50 [3]: 100 µM

SMILES: COc1ccc(C(=O)N[C@@H]2[C@H](O)[C@@H](CO)O[C@H]2n2cnc3c(NCc4cccc5ccccc45)ncnc32)cc1OC(C)=O
IC50 [3]: 78 µM

SMILES: O=C(N[C@@H]1[C@H](O)[C@@H](CO)O[C@H]1n1cnc2c(NCc3cccc4ccccc34)ncnc21)c1ccc(O)cc1
IC50 [3]: 80 µM

SMILES: COc1cccc(C(=O)N[C@@H]2[C@H](O)[C@@H](CO)O[C@H]2n2cnc3c(NCc4cc(O)cc5ccccc45)ncnc32)c1
IC50 [1]: > 50 µM
IC50 [2]: 12 µM
IC50 [3]: 6 µM
IC50 [4]: 25 µM
EC50 [5]: 35 µM
EC50 [6]: > 50 µM
EC50 [7]: > 50 µM

SMILES: COc1cc(C(=O)N[C@@H]2[C@H](O)[C@@H](CO)O[C@H]2n2cnc3c(NCc4cccc5ccccc45)ncnc32)ccc1OC(C)=O
IC50 [3]: 10 µM

SMILES: COc1cccc(C(=O)N[C@@H]2[C@H](O)[C@@H](CO)O[C@H]2n2cnc3c(NCc4cccc5ccccc45)ncnc32)c1
IC50 [1]: > 50 µM
IC50 [2]: 12 µM
IC50 [3]: 6 µM
IC50 [4]: 25 µM
EC50 [5]: 18 µM
EC50 [6]: 10 µM
EC50 [7]: 40 µM

SMILES: Nc1ncnc2c1ncn2C1O[C@H](CNC(=O)CC2CCCCC2)[C@@H](O)[C@H]1O (stereo partly specified)
IC50 [3]: 250 µM

IC50 [8]: Not Active
SMILES: O=C(CC1CCCCC1)NC[C@H]1OC(n2cnc3c(NCc4cccc5ccccc45)ncnc32)[C@H](O)[C@@H]1O (stereo partly specified)

SMILES: Nc1ncnc2c1ncn2C1O[C@H](CNC(=O)C(c2ccccc2)c2ccccc2)[C@@H](O)[C@H]1O (stereo partly specified)
IC50 [3]: 250 µM

IC50 [8]: Not Active
SMILES: O=C(NC[C@H]1OC(n2cnc3c(NCc4cccc5ccccc45)ncnc32)[C@H](O)[C@@H]1O)C(c1ccccc1)c1ccccc1 (stereo partly specified)

SMILES: COc1cccc(C(=O)N[C@@H]2[C@H](O)[C@@H](CO)O[C@H]2n2cnc3c(NCc4ccc(OC)c5ccccc45)ncnc32)c1
IC50 [1]: > 50 µM
IC50 [2]: 50 µM
IC50 [3]: 6 µM
IC50 [4]: 26 µM
EC50 [5]: 10 µM
EC50 [6]: 12 µM
EC50 [7]: 50 µM

SMILES: COc1cc(OC)cc(C(=O)N[C@@H]2C(Cn3cnc4c(NCc5ccccc5Sc5ccccc5CO)ncnc43)OC(CO)[C@@H]2O)c1 (stereo partly specified)
IC50 [3]: 75 µM

SMILES: CC(=O)Oc1cc(OC(C)=O)cc(C(=O)N[C@@H]2[C@H](O)[C@@H](CO)O[C@H]2n2cnc3c(NCc4cccc5ccccc45)ncnc32)c1
IC50 [1]: > 50 µM
IC50 [2]: 12 µM
IC50 [3]: 10 µM
IC50 [4]: 14 µM
EC50 [5]: > 50 µM
EC50 [6]: > 50 µM
EC50 [7]: > 50 µM

IC50 [8]: Not Active
SMILES: O=C(N[C@@H]1[C@H](O)[C@@H](CO)O[C@H]1n1cnc2c(NCc3cccc4ccccc34)ncnc21)c1ccccc1O

SMILES: COc1cccc(C(=O)N[C@@H]2[C@H](O)[C@@H](CO)O[C@H]2n2cnc3c(NCc4cc(OC)cc5ccccc45)ncnc32)c1
IC50 [1]: > 50 µM
IC50 [2]: 12 µM
IC50 [3]: 3 µM
IC50 [4]: 12 µM
EC50 [5]: 31 µM
EC50 [6]: 20 µM
EC50 [7]: > 50 µM

SMILES: O=C(N[C@@H]1[C@H](O)[C@@H](CO)O[C@H]1n1cnc2c(NCc3cccc4ccccc34)ncnc21)c1cccc(O)c1
IC50 [3]: 25 µM

SMILES: COc1cc(OC)cc(C(=O)N[C@@H]2C(Cn3cnc4c(Nc5ccc6ccccc6c5)ncnc43)OC(CO)[C@@H]2O)c1 (stereo partly specified)
IC50 [3]: 60 µM

SMILES: COc1cc(CNc2ncnc3c2ncn3[C@@H]2O[C@H](CO)[C@@H](O)[C@H]2NC(=O)c2cc(Cl)cc(Cl)c2)c2ccccc2c1
IC50 [1]: > 50 µM
IC50 [2]: 40 µM
IC50 [3]: 25 µM
IC50 [4]: 45 µM
EC50 [5]: 16 µM
EC50 [6]: 16 µM
EC50 [7]: 32 µM

SMILES: CC(=O)Oc1ccc(C(=O)N[C@@H]2[C@H](O)[C@@H](CO)O[C@H]2n2cnc3c(NCc4cccc5ccccc45)ncnc32)cc1OC(C)=O
IC50 [3]: 25 µM

SMILES: O=C(N[C@@H]1[C@H](O)[C@@H](CO)O[C@H]1n1cnc2c(NCc3cccc4ccccc34)ncnc21)c1ccc(Cl)cc1
IC50 [3]: 100 µM

SMILES: CC(=O)Oc1ccc(C(=O)N[C@@H]2[C@H](O)[C@@H](CO)O[C@H]2n2cnc3c(NCc4cccc5ccccc45)ncnc32)cc1
IC50 [3]: 100 µM

SMILES: COc1cc(OC)cc(C(=O)N[C@@H]2C(Cn3cnc4c(N)ncnc43)OC(CNC(=O)C(c3ccccc3)c3ccccc3)[C@@H]2O)c1 (stereo partly specified)
IC50 [3]: 60 µM

SMILES: COc1cc(OC)cc(C(=O)N[C@@H]2C(Cn3cnc4c(NCc5ccccc5)ncnc43)OC(CO)[C@@H]2O)c1 (stereo partly specified)
IC50 [3]: 20 µM

SMILES: COc1cc(OC)cc(C(=O)N[C@@H]2C(Cn3cnc4c(NCc5ccccc5C)ncnc43)OC(CO)[C@@H]2O)c1 (stereo partly specified)
IC50 [3]: 25 µM

IC50 [8]: Not Active
SMILES: COc1cccc(C(=O)N[C@@H]2[C@H](O)[C@@H](CO)O[C@H]2n2cnc3c(NCc4cccc5ccccc45)ncnc32)c1OC(C)=O

SMILES: COc1cc(OC)cc(C(=O)N[C@@H]2C(Cn3cnc4c(N)ncnc43)OC(CNC(=O)CC3CCCCC3)[C@@H]2O)c1 (stereo partly specified)
IC50 [3]: 100 µM

SMILES: COc1cc(OC)cc(C(=O)N[C@@H]2C(Cn3cnc4c(NC5CCCc6ccccc65)ncnc43)OC(CO)[C@@H]2O)c1 (stereo partly specified)
IC50 [3]: 75 µM

SMILES: COc1cc(OC)cc(C(=O)N[C@@H]2C(Cn3cnc4c(NC(c5ccccc5)c5ccccc5)ncnc43)OC(CO)[C@@H]2O)c1 (stereo partly specified)
IC50 [3]: 55 µM

SMILES: COc1cc(OC)cc(C(=O)N[C@@H]2C(Cn3cnc4c(NCc5cccc(C)c5)ncnc43)OC(CO)[C@@H]2O)c1 (stereo partly specified)
IC50 [3]: 25 µM

SMILES: CN(C)c1cccc(C(=O)N[C@@H]2[C@H](O)[C@@H](CO)O[C@H]2n2cnc3c(NCc4cccc5ccccc45)ncnc32)c1
IC50 [3]: 25 µM

IC50 [8]: Not Active
SMILES: O=C(N[C@@H]1[C@H](O)[C@@H](CO)O[C@H]1n1cnc2c(NCc3cccc4ccccc34)ncnc21)c1ccccc1Cl

SMILES: CC(=O)Oc1cccc(C(=O)N[C@@H]2[C@H](O)[C@@H](CO)O[C@H]2n2cnc3c(NCc4cccc5ccccc45)ncnc32)c1
IC50 [3]: 50 µM

IC50 [1]: > 50 µM
SMILES: O=C(Cn1ccnc1[N+](=O)[O-])NCc1ccccc1 [BENZNIDAZOLE]
EC50 [6]: 0.5 µM
EC50 [7]: > 50 µM
